Reference: ChEMBL document CHEMBL4257503, “N-Acetyl-3-aminopyrazoles block the non-canonical NF-kB cascade by selectively inhibiting NIK” (Medchemcomm, 2018)

Experiments:
[1] = biological target: Tyrosine-protein kinase CSK (Homo sapiens, UniProt P41240); assay: Inhibition of CSK (unknown origin)
[2] = biological target: Epidermal growth factor receptor (Homo sapiens, UniProt P00533); assay: Inhibition of wild-type EGFR (unknown origin)
[3] = biological target: Maternal embryonic leucine zipper kinase (Homo sapiens, UniProt Q14680); assay: Inhibition of MELK (unknown origin)
[4] = biological target: T1, Mitogen-activated protein kinase kinase kinase 14 (Homo sapiens, UniProt Q99558); assay: Inhibition of NIK-induced NFkappaB activation in human EJM cells at 25 uM after 6 hrs by dual luciferase reporter gene assay relative to control; assay type: cell-based
Summary of the method: (§1)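 Cells were nucleofected with the pGL4.32 NF-κB-RE firefly luciferase and pGL4.74 TK-Renilla plasmids (3 µg, 10:1 ratio) and cultured for 24 h at 37 °C. Compound (10, 25, 50 or 100 µM) was then added for 6 h. Firefly luminescence was normalised to Renilla from the same sample and expressed as % of vehicle control. Means ± SD of three independent experiments.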

[5] = Octanol/phosphate buffered saline partition coefficient, log D of the compound at pH 7.4; assay type: physicochemical
[6] = biological target: Interleukin-1 receptor-associated kinase 4 (Homo sapiens, UniProt Q9NWZ3); assay: Inhibition of untagged IRAK4 (unknown origin)
[7] = biological target: Glycogen synthase kinase-3 beta (Homo sapiens, UniProt P49841); assay: Inhibition of GSK3-beta (unknown origin)
Sequence of Glycogen synthase kinase-3 beta (P49841 whole entry): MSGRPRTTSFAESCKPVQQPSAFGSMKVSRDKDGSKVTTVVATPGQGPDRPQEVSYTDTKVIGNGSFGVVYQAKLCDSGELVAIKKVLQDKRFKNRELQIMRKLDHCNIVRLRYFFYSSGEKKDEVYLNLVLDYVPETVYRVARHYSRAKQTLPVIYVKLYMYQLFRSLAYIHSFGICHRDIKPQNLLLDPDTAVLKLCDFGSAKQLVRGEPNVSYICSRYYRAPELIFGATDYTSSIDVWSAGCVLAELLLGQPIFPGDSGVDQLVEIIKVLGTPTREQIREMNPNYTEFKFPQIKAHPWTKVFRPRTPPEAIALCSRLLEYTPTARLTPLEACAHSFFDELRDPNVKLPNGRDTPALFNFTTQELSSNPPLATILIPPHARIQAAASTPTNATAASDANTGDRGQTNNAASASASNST

[8] = Stability in human liver microsomes at 1 uM in absence of NADPH cofactor; assay type: ADME, microsome
[9] = biological target: Platelet-derived growth factor receptor alpha (Homo sapiens, UniProt P16234); assay: Inhibition of wild-type PDGFR-alpha (unknown origin)
Sequence of Platelet-derived growth factor receptor alpha (P16234 whole entry, canonical isoform): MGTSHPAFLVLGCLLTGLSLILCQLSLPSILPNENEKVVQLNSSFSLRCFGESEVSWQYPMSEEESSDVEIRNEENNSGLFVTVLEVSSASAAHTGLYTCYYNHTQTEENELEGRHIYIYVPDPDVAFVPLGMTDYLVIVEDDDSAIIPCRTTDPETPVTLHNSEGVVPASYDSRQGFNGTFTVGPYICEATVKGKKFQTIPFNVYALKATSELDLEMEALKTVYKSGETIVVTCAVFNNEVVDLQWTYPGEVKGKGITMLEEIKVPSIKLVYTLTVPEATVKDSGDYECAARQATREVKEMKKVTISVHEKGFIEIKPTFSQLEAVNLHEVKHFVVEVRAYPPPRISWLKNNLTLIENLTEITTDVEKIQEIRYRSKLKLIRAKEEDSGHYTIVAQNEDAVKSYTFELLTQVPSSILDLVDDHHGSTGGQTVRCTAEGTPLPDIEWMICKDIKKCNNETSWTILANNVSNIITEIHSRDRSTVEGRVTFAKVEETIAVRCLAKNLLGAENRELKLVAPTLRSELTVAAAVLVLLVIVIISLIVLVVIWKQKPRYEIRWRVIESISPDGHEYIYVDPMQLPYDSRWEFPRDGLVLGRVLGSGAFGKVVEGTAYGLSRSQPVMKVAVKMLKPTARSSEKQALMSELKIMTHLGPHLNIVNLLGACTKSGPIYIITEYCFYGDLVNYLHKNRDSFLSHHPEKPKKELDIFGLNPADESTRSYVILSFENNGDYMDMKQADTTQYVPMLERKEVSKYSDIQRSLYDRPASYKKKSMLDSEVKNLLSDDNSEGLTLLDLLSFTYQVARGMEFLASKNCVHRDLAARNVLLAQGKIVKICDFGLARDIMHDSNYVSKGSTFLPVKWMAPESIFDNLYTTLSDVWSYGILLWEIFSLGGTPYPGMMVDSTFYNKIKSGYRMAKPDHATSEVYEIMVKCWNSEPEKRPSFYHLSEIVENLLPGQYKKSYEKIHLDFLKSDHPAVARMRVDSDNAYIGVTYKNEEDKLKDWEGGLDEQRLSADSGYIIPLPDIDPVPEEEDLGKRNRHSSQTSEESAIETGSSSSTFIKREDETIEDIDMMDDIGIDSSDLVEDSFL

[10] = biological target: Casein kinase I isoform alpha (Homo sapiens, UniProt P48729); assay: Inhibition of CK1-alpha1 (unknown origin)
[11] = biological target: Cyclin-Y/Cyclin-dependent kinase 16 (Homo sapiens, UniProt Q00536); assay: Inhibition of PCTAIRE1/cyclinY (unknown origin); assay type: protein-complex assay
Sequence of Cyclin-Y/Cyclin-dependent kinase 16 (Q00536 whole entry): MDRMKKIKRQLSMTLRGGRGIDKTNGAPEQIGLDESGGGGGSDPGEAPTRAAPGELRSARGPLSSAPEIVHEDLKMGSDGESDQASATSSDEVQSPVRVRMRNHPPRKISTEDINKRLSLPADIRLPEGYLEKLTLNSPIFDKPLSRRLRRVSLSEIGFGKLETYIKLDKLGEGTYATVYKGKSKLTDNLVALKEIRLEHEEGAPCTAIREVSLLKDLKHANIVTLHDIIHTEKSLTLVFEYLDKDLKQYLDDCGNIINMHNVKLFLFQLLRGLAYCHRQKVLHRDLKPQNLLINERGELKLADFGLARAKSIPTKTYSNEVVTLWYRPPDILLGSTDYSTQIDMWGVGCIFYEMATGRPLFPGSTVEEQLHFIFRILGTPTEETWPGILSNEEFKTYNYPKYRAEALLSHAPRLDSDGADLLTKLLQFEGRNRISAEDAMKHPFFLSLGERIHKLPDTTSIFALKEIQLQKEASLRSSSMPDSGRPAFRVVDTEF
Sequence of Cyclin-Y/Cyclin-dependent kinase 16 (Q8ND76 whole entry, further chain): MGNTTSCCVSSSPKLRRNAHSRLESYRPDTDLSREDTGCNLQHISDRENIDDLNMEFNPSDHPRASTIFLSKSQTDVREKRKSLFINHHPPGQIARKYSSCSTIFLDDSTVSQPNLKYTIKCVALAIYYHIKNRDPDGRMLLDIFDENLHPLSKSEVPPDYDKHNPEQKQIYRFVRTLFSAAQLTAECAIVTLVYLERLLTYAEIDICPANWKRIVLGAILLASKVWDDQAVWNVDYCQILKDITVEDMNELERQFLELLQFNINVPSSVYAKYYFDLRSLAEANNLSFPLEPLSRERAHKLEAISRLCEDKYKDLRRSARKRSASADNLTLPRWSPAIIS

[12] = biological target: Serine/threonine-protein kinase 4 (Homo sapiens, UniProt Q13043); assay: Inhibition of MST1 (unknown origin)
[13] = biological target: T1, Mitogen-activated protein kinase kinase kinase 14; assay: Inhibition of recombinant human full-length N-terminal GST-fused/His6-tagged NIK (M1 to P947 residues) expressed in Sf9 insect cells using AKDVDQGSLCTSFVGTLQY peptide as substrate measured after 60 mins by ADP-Glo kinase assay
[14] = biological target: Mitogen-activated protein kinase 1 (Homo sapiens, UniProt P28482); assay: Inhibition of ERK2 (unknown origin)
Sequence of Mitogen-activated protein kinase 1 (P28482 whole entry): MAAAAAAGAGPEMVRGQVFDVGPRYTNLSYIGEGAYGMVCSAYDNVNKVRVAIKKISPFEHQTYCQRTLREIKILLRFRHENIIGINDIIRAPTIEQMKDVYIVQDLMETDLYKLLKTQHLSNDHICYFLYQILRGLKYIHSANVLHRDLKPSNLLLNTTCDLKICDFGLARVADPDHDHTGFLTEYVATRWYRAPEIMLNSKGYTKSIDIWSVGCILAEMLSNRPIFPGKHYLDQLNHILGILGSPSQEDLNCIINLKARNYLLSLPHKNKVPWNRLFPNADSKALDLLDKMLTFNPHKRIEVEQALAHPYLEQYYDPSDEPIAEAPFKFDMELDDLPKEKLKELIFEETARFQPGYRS

[15] = biological target: Serine/threonine-protein kinase PLK1 (Homo sapiens, UniProt P53350); assay: Inhibition of PLK1 (unknown origin)
[16] = biological target: Serine/threonine-protein kinase pim-1 (Homo sapiens, UniProt P11309); assay: Inhibition of PIM1 (unknown origin)
Sequence of Serine/threonine-protein kinase pim-1 (P11309 whole entry): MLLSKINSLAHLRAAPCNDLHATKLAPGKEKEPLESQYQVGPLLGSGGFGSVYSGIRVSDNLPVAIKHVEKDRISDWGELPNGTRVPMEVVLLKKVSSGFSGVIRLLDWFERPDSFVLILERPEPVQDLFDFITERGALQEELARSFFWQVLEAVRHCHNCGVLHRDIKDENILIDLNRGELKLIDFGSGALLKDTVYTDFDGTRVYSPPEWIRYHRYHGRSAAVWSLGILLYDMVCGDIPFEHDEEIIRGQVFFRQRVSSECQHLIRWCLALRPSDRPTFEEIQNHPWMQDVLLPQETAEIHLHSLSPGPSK

[17] = biological target: Serine/threonine-protein kinase B-raf (Homo sapiens, UniProt P15056); assay: Inhibition of wild-type B-RAF (unknown origin)
[18] = Stability in human liver microsomes at 1 uM in presence of NADPH cofactor; assay type: ADME, microsome; conditions: read-out: Stability
[19] = biological target: Homeodomain-interacting protein kinase 1 (Homo sapiens, UniProt Q86Z02); assay: Inhibition of HIPK1 (unknown origin)
[20] = Cytotoxicity against human EJM cells assessed as cell viability at 25 uM after 6 hrs by CellTiter Glo luminescent assay relative to control; assay type: cell-based; conditions: read-out: Activity
Summary of the method: (§2)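 Cells seeded at 5 x 10^3 per well and exposed for 6 h to the compound (10, 25, 50 or 100 µM) or to DMSO vehicle. Viability was read as intracellular ATP by CellTiter Glo luminescence.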

[21] = biological target: Serine/threonine-protein kinase Nek6 (Homo sapiens, UniProt Q9HC98); assay: Inhibition of NEK6 (unknown origin)
[22] = biological target: Calcium/calmodulin-dependent protein kinase kinase 1 (Homo sapiens, UniProt Q8N5S9); assay: Inhibition of CAMKK1 (unknown origin)
[23] = biological target: Serine/threonine-protein kinase TAO2 (Homo sapiens, UniProt Q9UL54); assay: Inhibition of TAOK2 (unknown origin)
[24] = biological target: Proto-oncogene tyrosine-protein kinase Src (Homo sapiens, UniProt P12931); assay: Inhibition of GST/His-tagged SRC (unknown origin)
MDA-MB-231 = assay: Inhibition of NFkappaB activation in human MDA-MB-231 cells at 100 uM after 6 hrs by dual luciferase reporter gene assay relative to control; assay type: cell-based; summary of the method: as §1
[25] = biological target: Serine/threonine-protein kinase PAK 1 (Homo sapiens, UniProt Q13153); assay: Inhibition of PAK1 (unknown origin)
Sequence of Serine/threonine-protein kinase PAK 1 (Q13153 whole entry): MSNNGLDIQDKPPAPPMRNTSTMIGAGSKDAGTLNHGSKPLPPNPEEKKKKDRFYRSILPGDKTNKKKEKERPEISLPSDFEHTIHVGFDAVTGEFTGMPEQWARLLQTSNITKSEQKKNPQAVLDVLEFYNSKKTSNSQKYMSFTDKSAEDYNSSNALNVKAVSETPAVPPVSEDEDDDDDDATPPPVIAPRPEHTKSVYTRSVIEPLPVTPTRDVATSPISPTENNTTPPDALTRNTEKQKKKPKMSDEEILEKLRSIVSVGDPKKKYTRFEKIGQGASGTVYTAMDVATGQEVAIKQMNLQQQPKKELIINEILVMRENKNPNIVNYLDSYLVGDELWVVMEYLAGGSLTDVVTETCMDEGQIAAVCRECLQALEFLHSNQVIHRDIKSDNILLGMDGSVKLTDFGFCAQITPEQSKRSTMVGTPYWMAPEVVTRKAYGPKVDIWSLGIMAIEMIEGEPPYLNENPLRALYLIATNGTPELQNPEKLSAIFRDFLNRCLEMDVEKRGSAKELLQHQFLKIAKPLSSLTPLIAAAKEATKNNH

[26] = biological target: Cyclin-dependent kinase 1/cyclin B1 (Homo sapiens, UniProt P06493); assay: Inhibition of CDK1/Cyclin B1 (unknown origin); assay type: protein-complex assay
Sequence of Cyclin-dependent kinase 1/cyclin B1 (P06493 whole entry): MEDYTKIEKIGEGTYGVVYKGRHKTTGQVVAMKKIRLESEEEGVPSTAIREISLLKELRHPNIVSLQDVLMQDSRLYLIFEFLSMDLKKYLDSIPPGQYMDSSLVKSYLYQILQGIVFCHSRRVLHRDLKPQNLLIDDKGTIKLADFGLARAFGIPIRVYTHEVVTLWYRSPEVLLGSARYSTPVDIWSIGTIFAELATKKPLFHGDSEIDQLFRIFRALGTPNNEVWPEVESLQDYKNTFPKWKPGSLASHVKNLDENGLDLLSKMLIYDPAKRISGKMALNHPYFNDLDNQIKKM
Sequence of Cyclin-dependent kinase 1/cyclin B1 (P14635 whole entry, further chain): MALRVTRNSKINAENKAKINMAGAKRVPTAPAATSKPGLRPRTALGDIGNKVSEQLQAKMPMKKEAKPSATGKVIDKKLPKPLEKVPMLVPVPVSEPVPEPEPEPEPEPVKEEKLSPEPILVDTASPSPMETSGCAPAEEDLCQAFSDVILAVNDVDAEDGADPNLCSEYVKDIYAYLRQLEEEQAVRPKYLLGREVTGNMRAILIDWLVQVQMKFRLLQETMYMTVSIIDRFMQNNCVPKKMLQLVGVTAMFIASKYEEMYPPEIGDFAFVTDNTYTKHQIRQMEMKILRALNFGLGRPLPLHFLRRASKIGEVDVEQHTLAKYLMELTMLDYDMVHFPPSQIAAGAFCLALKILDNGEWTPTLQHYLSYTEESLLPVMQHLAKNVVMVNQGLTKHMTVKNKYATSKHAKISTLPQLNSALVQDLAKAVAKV

SRSF protein kinase 2 = SRSF protein kinase 2 (Homo sapiens, UniProt P78362); assay: Inhibition of SRPK2 (unknown origin)
Sequence of SRSF protein kinase 2 (P78362 whole entry): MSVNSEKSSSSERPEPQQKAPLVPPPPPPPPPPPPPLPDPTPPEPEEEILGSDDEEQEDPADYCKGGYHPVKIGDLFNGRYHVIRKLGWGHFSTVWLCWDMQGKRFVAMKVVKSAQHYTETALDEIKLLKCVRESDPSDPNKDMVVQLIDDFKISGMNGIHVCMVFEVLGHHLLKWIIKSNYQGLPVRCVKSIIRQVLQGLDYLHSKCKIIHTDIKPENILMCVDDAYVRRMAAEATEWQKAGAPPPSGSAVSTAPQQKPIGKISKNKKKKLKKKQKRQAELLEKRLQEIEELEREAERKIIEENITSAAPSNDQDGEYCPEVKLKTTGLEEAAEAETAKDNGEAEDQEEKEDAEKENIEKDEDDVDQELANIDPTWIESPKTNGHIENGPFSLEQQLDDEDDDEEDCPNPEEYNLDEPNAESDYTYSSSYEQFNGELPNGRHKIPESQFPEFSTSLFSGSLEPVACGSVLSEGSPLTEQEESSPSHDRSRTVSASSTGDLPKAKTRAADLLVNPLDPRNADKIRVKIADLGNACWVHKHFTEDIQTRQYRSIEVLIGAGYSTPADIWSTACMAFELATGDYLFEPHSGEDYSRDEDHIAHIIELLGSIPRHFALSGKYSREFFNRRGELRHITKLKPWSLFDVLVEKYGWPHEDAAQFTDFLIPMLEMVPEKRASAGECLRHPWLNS

[27] = Cytotoxicity against human MDA-MB-231 cells assessed as cell viability at 100 uM after 6 hrs by CellTiter Glo luminescent assay relative to control; assay type: cell-based; conditions: read-out: Activity; summary of the method: as §2
Insulin receptor = Insulin receptor (Homo sapiens, UniProt P06213); assay: Inhibition of INSR (unknown origin)
[28] = biological target: Serine/threonine-protein kinase Chk2 (Homo sapiens, UniProt O96017); assay: Inhibition of CHK2 (unknown origin)
[29] = biological target: Death-associated protein kinase 1 (Homo sapiens, UniProt P53355); assay: Inhibition of DAPK1 (unknown origin)
Homo sapiens = species on record: Homo sapiens; assay: Inhibition of NFkappaB activation in human SKBR3 cells at 100 uM after 6 hrs by dual luciferase reporter gene assay relative to control; assay type: cell-based; summary of the method: as §1

IC50 [1]: > 100 µM
IC50 [2]: > 100 µM
IC50 [3]: > 100 µM
inhibition [4]: 83.4%
logD [5]: 4.09
IC50 [6]: > 100 µM
IC50 [7]: > 100 µM
Stability [8]: Unstable
IC50 [9]: > 100 µM
IC50 [10]: > 100 µM
IC50 [11]: > 100 µM
IC50 [12]: > 100 µM
IC50 [13]: 8.4 µM
IC50 [14]: > 100 µM
IC50 [15]: > 100 µM
IC50 [16]: > 100 µM
IC50 [17]: > 100 µM
remaining at 1 µM [18]: 1%
IC50 [19]: > 100 µM
IC50 [21]: > 100 µM
IC50 [22]: > 100 µM
IC50 [23]: > 100 µM
IC50 [24]: > 100 µM
IC50 [25]: > 100 µM
IC50 [26]: > 100 µM
IC50 (SRSF protein kinase 2): > 100 µM
IC50 (Insulin receptor): > 100 µM
IC50 [28]: > 100 µM
Compound: CC(=O)n1nc(C)c(-c2ccc(Cl)c(Cl)c2)c1N
viability at 6 h, 25 µM [20]: ≥ 80%
inhibition (MDA-MB-231): -0.77%
viability at 6 h, 100 µM [27]: ≥ 80%
IC50 [29]: > 100 µM
inhibition (Homo sapiens): 3.9%
